Among the data in ChEMBL document CHEMBL1240335, “Integrating high-content screening and ligand-target prediction to identify mechanism of action” (Nat Chem Biol, 2008) are inhibition and Activity values, retold here.

Common to all, as to format: functional, cell-based
In assay [1] the test system is HeLa. The assay is described as follows: Cytotoxicity against human HeLa cells assessed as inhibition of DNA replication by imaging analysis. Put shortly:
(§1)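 HeLa cells (2,000 per well, DMEM with 10% FBS) were plated overnight, then treated with compound at 10 μM final for 20 h at 37 °C, in duplicate. Cells were pulsed 40 min with 500 nM EdU and fixed in 3.7% paraformaldehyde. Replication was read by rhodamine-azide click labelling, mitosis by anti-phosphohistone H3 Ser10/Cy5, and DNA by Hoechst. Automated 10× imaging scored ≥500 cells per well.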

For assay [2], the system named is HeLa. The assay can be described thus: Inhibition of mitosis in human HeLa cells by imaging analysis. A digest of the protocol:
as §1

Assay [3] concerns HeLa. The assay can be described thus: Induction of cell cycle arrest in human HeLa cells assessed as accumulation at G1 arrest at 10 uM after 20 hrs by Hoescht 33342 staining. Put shortly: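 HeLa cells plated at 2,000 per well in DMEM with 10% FBS and penicillin/streptomycin, grown overnight, then treated at a final 10 μM (diluted from 10 mM DMSO stock) for 20 h at 37 °C in duplicate. Pulsed 40 min with 500 nM EdU, fixed in 3.7% paraformaldehyde, stained with Hoechst 33342, anti-phosphoH3 Ser10 and rhodamine-azide. Imaged by automated microscopy at 10×; ≥500 cells scored per well.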

The source made the active and inactive calls. The rule behind the calls is not given here.

Take `CC(=O)[C@H]1CC[C@H]2[C@@H]3CCC4=CC(=O)CC[C@]4(C)[C@H]3CC[C@]12C`: the inhibition entry in assay [1] and in assay [2] was “Active” in each case.

With `CCC(=O)O[C@]1(C(=O)CCl)[C@@H](C)C[C@H]2[C@@H]3CCC4=CC(=O)C=C[C@]4(C)[C@@]3(F)[C@@H](O)C[C@@]21C`, the inhibition entry in assay [1] and in assay [2] was “Active” each time.

As to `C#C[C@]1(O)CC[C@H]2[C@@H]3CCC4=Cc5oncc5C[C@]4(C)[C@H]3CC[C@@]21C`, the inhibition entry in assay [1] and in assay [2] was “Active” in each case.

Consider `C[C@]12C=CC(=O)C=C1CC[C@H]1[C@@H]3C[C@@H](O)[C@](O)(C(=O)CO)[C@@]3(C)C[C@H](O)[C@@]12F`, for which the inhibition result in assay [1] and in assay [2] was “Active” each time.

For the compound `CC(C)[C@H]1CC[C@@](O)(CCl)[C@H]2C(=O)OCC(C(=O)O)=C[C@H]12`, the result in assay [3] was Active.

Consider `CCCCCC[C@H]1CC[C@@](O)([C@@](C)(O)C(=O)N[C@@H]2C(=O)N3NCCC[C@@H]3C(=O)N(O)[C@@H](COC)C(=O)NCC(=O)N3NCCC[C@H]3C(=O)N(O)[C@H](C)C(=O)O[C@H]2C)OC1C` (some centres undefined), for which the outcome in assay [3] was Active.

With `CC[C@H]1CN2CCc3cc(OC)c(OC)cc3[C@@H]2C[C@@H]1C[C@H]1NCCc2cc(OC)c(OC)cc21`, the inhibition result in assay [1] and in assay [2] was “Active” throughout.

Take `CC1=C2O[C@]3(O)C=C2C(=C(O)C1=O)[C@@H]1O[C@H](CC[C@H](C)/C=C(\C)C[C@@H](C)C[C@@H]3C)[C@H](C)[C@H](O)[C@H]1C`: the result in assay [3] was Active.

Regarding `C[C@@H]1C[C@@H]([C@H](O)CC2CC(=O)NC(=O)C2)C(=O)[C@@H](C)C1`, the inhibition entry in assay [1] and in assay [2] was “Active” throughout.

As for `C[C@H]1O[C@@H](O[C@H]2[C@@H](O)C[C@H](O[C@H]3[C@@H](O)C[C@H](O[C@H]4CC[C@@]5(C)[C@H](CC[C@@H]6[C@@H]5C[C@@H](O)[C@]5(C)[C@@H](C7=CC(=O)OC7)CC[C@]65O)C4)O[C@@H]3C)O[C@@H]2C)C[C@H](O)[C@@H]1O`, the inhibition result in assay [1] and in assay [2] was “Active” throughout.

For the compound `C[C@@H]1O[C@@H](O[C@H]2C[C@@H](O)[C@]3(CO)[C@H]4[C@H](O)C[C@]5(C)[C@@H](C6=CC(=O)OC6)CC[C@]5(O)[C@@H]4CC[C@]3(O)C2)[C@H](O)[C@H](O)[C@H]1O`, the inhibition result in assay [1] and in assay [2] was “Active” each time.

Consider `C[C@@H]1C[C@H]2[C@@H]3CCC4=CC(=O)C=C[C@]4(C)[C@@]3(F)[C@@H](O)C[C@]2(C)[C@@]1(O)C(=O)CO`, for which the inhibition result in assay [1] and in assay [2] was “Active” in each case.

With `COC[C@H]1C(=O)NCC(=O)N2NCCC[C@H]2C(=O)N(O)[C@H](C)C(=O)O[C@@H](C(C)C)[C@H](NC(=O)[C@](C)(O)[C@]2(O)CC[C@@H](CC(C)C)[C@H](C)O2)C(=O)N2NCCC[C@@H]2C(=O)N1O`, the outcome in assay [3] was Active.

Regarding `C[C@]12CC[C@H](O)C[C@H]1CC[C@@H]1[C@@H]2CC[C@]2(C)[C@@H](C3=CC(=O)OC3)CC[C@]12O`, the inhibition entry in assay [1] and in assay [2] was “Active” each time.
